Data reported in ChEMBL document CHEMBL1128300, “Synthesis and in vivo evaluation of prodrugs of 9-[2-(phosphonomethoxy)ethoxy]adenine” (J Med Chem, 1995).

Key:
Mus musculus [1] = test: Concentration of the 9-[2-(Phosphonomethoxy)ethoxy]adenine in the blood following oral administration in mice; format: ADME, organism-based; parameters: unit not given here; details: in vivo
Outline: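 Single 0.2 mmol/kg oral gavage dose to female BALB/c mice fasted 16 h, vehicle 1% carboxymethyl cellulose plus 1% Tween 80 in water. At each time point blood from three mice pooled, deproteinized with ice-cold ethanol at -20 °C, and parent phosphonate quantified by C18 HPLC with a gradient from pH 2.6 phosphate ion-pair buffer to 80% methanol.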

Mus musculus [2] = test: % bioavailability in mice after oral administration of prodrug; format: ADME, organism-based; details: in vivo
Outline: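 Female BALB/c mice, fasted 16 h, single oral gavage 0.2 mmol/kg in 1% carboxymethyl cellulose plus 1% Tween 80 in water. Blood from three mice per time point pooled, ethanol-deproteinized, analysed by reversed-phase C18 HPLC (ion-pair phosphate buffer pH 2.6 / methanol gradient). Bioavailability as oral AUC of released parent phosphonate expressed as percent of intravenous AUC of its sodium salt.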

[3] = system: Human immunodeficiency virus 1; test: Inhibitory activity against HIV-1, in peripheral blood lymphocytes
[4] = system: Simian immunodeficiency virus; test: Inhibitory activity against Simian immunodeficiency virus.; format: functional, organism-based
[5] = system: Feline immunodeficiency virus; test: Inhibitory activity against Feline immunodeficiency virus.; format: functional, organism-based
[6] = system: Human immunodeficiency virus 2; test: Inhibitory activity against HIV-2, in peripheral blood lymphocytes

For `CC(C)C(=O)Oc1ccc(COP(=O)(COCCOn2cnc3c(N)ncnc32)OCc2ccc(OC(=O)C(C)C)cc2)cc1`, the AUC (Mus musculus [1]) was 0.5 and the F% (Mus musculus [2]) was 1%.

For `CCOP(=O)(COCCOn1cnc2c(N)ncnc21)OCC`, the AUC (Mus musculus [1]) was 4 and the F% (Mus musculus [2]) was 8%.

In the case of `Cl.Nc1ncnc2c1ncn2OCCOCP(=O)(Oc1ccccc1)Oc1ccccc1`, the AUC (Mus musculus [1]) is reported as 25 and the F% (Mus musculus [2]) is reported as 50%.

`Cc1ccccc1OP(=O)(COCCOn1cnc2c(N)ncnc21)Oc1ccccc1C` was tested, and the AUC (Mus musculus [1]) was 11 and the F% (Mus musculus [2]) was 22%.

`CC(OC(=O)C(C)(C)C)OP(=O)(COCCOn1cnc2c(N)ncnc21)OC(C)OC(=O)C(C)(C)C` (stereo unspecified) gave an AUC (Mus musculus [1]) of 37 and a F% (Mus musculus [2]) of 74%.

`CC(C)OP(=O)(COCCOn1cnc2c(N)ncnc21)OCC(=O)OC(C)(C)C` (stereo unspecified) showed an AUC (Mus musculus [1]) of 0 and a F% (Mus musculus [2]) of 0%.

`CC(C)(C)C(=O)OCOP(=O)(COCCOn1cnc2c(N)ncnc21)OCOC(=O)C(C)(C)C` showed an AUC (Mus musculus [1]) of 15 and a F% (Mus musculus [2]) of 30%.

Work on `Nc1ncnc2c1ncn2OCCOCP(=O)(OCc1ccc(Br)cc1)OCc1ccc(Br)cc1` yielded an AUC (Mus musculus [1]) of 1 and a F% (Mus musculus [2]) of 2%.

For `Nc1ncnc2c1ncn2OCCOCP(=O)(O)O`, the IC50 [3] was 200 nM, the IC50 [4] was 3000 nM and the IC50 [5] was 1700 nM. It also gave an IC50 [6] of 300 nM.

Work on `CC(C)(CCl)C(=O)OCOP(=O)(COCCOn1cnc2c(N)ncnc21)OCOC(=O)C(C)(C)CCl` yielded an AUC (Mus musculus [1]) of 0 and a F% (Mus musculus [2]) of 0%.

`CC(OC(=O)C(C)C)OP(=O)(COCCOn1cnc2c(N)ncnc21)OC(C)OC(=O)C(C)C` (stereo unspecified) was tested, and the AUC (Mus musculus [1]) was 12 and the F% (Mus musculus [2]) was 24%.

Work on `CC(=O)Oc1ccccc1OP(=O)(COCCOn1cnc2c(N)ncnc21)Oc1ccccc1OC(C)=O` yielded an AUC (Mus musculus [1]) of 5 and a F% (Mus musculus [2]) of 10%.

`CC(=O)Oc1ccc(OP(=O)(COCCOn2cnc3c(N)ncnc32)Oc2ccc(OC(C)=O)cc2)cc1` gave an AUC (Mus musculus [1]) of 4 and a F% (Mus musculus [2]) of 8%.

Compound `Nc1ncnc2c1ncn2OCCOCP(=O)(Oc1ccc(Br)cc1)Oc1ccc(Br)cc1` has an AUC (Mus musculus [1]) of 3 and a F% (Mus musculus [2]) of 6%.

Work on `CC(=O)Oc1ccc(COP(=O)(COCCOn2cnc3c(N)ncnc32)OCc2ccc(OC(C)=O)cc2)cc1` yielded an AUC (Mus musculus [1]) of 4 and a F% (Mus musculus [2]) of 8%.

Compound `Nc1ncnc2c1ncn2OCCOCP(=O)(Oc1ccccc1)Oc1ccccc1` has an AUC (Mus musculus [1]) of 13 and a F% (Mus musculus [2]) of 26%.

`COP(=O)(COCCOn1cnc2c(N)ncnc21)OC` gave an AUC (Mus musculus [1]) of 0 and a F% (Mus musculus [2]) of 0%.

`COc1ccc(OP(=O)(COCCOn2cnc3c(N)ncnc32)Oc2ccc(OC)cc2)cc1` was tested, and the AUC (Mus musculus [1]) was 5 and the F% (Mus musculus [2]) was 10%.

`CCCCOP(=O)(COCCOn1cnc2c(N)ncnc21)OCCCC` gave an AUC (Mus musculus [1]) of 0 and a F% (Mus musculus [2]) of 0%.

`Nc1ncnc2c1ncn2OCCOCP(=O)(OCc1ccccc1)OCc1ccccc1` showed an AUC (Mus musculus [1]) of 2 and a F% (Mus musculus [2]) of 4%.

`CC(C)OP(=O)(COCCOn1cnc2c(N)ncnc21)OC(C)C` gave an AUC (Mus musculus [1]) of 5 and a F% (Mus musculus [2]) of 10%.

Compound `Nc1ncnc2c1ncn2OCCOCP(=O)(OCC(Cl)Cl)OCC(Cl)Cl` has an AUC (Mus musculus [1]) of 3 and a F% (Mus musculus [2]) of 6%.

`CC(C)(C)OC(=O)c1ccc(OP(=O)(COCCOn2cnc3c(N)ncnc32)Oc2ccc(C(=O)OC(C)(C)C)cc2)cc1` showed an AUC (Mus musculus [1]) of 0 and a F% (Mus musculus [2]) of 0%.

Work on `Nc1ncnc2c1ncn2OCCOCP(=O)(OCCBr)OCCBr` yielded an AUC (Mus musculus [1]) of 4 and a F% (Mus musculus [2]) of 8%.

`Nc1ncnc2c1ncn2OCCOCP(=O)(OCc1ccc(Cl)cc1)OCc1ccc(Cl)cc1` was tested, and the AUC (Mus musculus [1]) was 4 and the F% (Mus musculus [2]) was 8%.

With `CCOCCOP(=O)(COCCOn1cnc2c(N)ncnc21)OCCOCC` the AUC (Mus musculus [1]) was 0 and the F% (Mus musculus [2]) was 0%.

`CC(=O)OCc1ccc(OP(=O)(COCCOn2cnc3c(N)ncnc32)Oc2ccc(COC(C)=O)cc2)cc1` was tested, and the AUC (Mus musculus [1]) was 0 and the F% (Mus musculus [2]) was 0%.
